# T cruzi growth-1: blocks T. cruzi growth in NIH3T3 culture. T. cruzi beta-gal in NIH3T3, GalScreen luminescence, 90 h. AID 624255. inhibition, % at 8.34 µM. actives 5.9% (n = 77,000);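 active = mean inhibition above about 93%, with at least 55% of replicates each passing it, limit read from the data, passing the limit was not always enough; inconclusive = only one of those two conditions holds; inactive = neither condition holds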
# IDH1 R132H inh: inhibitors of human IDH1 R132H; AID 624101; inhibition, % at 10 µM; actives 0.18% (n = 70,000); O75874; IDH1 R132H reductase, diaphorase/resazurin fluorescence, 60 min; in the data active = inhibition above about 34%; inconclusive = no clear call, values can overlap the other calls; inactive = below about 11%;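 note: 0% = DMSO and 100% = no enzyme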
# Pf Dd2 inh: P. falciparum Dd2 growth inhibition; SYBR Green, 72 h; hits give low values; activity change, % at 10 µM; actives 2.3% (n = 94,000); in the data active = activity change below about -80%; inconclusive = no clear call, values can overlap the other calls
# KDM4C inh: blocks human GASC-1 (KDM4C) demethylase activity | Q9H3R0 | GST-KDM4C 2-372, H3K9me3 peptide, LANCE TR-FRET | inhibition, % at 12.5 µM | actives 0.15% (n = 96,000) | AID 720574;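 active = mean replicate inhibition above about 25%, with at least 55% of replicates also reaching it, limit read from the data, passing the limit was not always enough; inconclusive = only one of those two conditions met; inactive = neither condition met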
# Target sequence (Q9H3R0 2-372 limits assumed): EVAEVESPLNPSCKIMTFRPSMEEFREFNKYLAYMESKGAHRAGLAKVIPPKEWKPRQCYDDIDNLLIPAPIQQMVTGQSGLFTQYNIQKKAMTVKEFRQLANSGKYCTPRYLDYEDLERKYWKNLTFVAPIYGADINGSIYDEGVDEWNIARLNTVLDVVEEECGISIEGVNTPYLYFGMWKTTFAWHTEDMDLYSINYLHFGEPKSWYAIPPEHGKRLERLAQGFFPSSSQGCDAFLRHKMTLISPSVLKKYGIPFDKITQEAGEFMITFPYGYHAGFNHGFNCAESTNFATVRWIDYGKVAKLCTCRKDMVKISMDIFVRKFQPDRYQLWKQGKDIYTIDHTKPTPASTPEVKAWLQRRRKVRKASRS
#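 System – N-terminal GST-fused human GASC-1 (KDM4C) fragment, residues 2-372 · Input – enzyme final amount 10 nM · Technique – LANCE TR-FRET, Eu antibody, ULight-streptavidin, EDTA, ex 340 nm, em 618/671 nm · Medium – HEPES buffer, pH 7.5, plus ascorbate · Incubation – enzyme reaction 30 min, then detection 60 min, both room temperature · Reagent – H3K9me3 peptide with Fe(II)/2OG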
# T cruzi growth-2: blocks T. cruzi growth in NIH3T3 host cells. shares compounds with T cruzi growth-1. T. cruzi beta-gal in NIH3T3, GalScreen luminescence, 90 h. inhibition, % at 8.35 µM. actives 72% (n = 5,600);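 active = mean replicate inhibition above about 95% and at least 55% of replicates individually reaching it, limit read from the data; inconclusive = only one of the two criteria is met; inactive = neither criterion is met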
# T cruzi growth-3: inhibitors of T. cruzi proliferation; AID 651740; T. cruzi beta-gal in NIH3T3, GalScreen luminescence, 90 h; shares compounds with T cruzi growth-1; inhibition, % at 2.09 µM; actives 21% (n = 5,600);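 active = mean inhibition above about 95%, with at least 55% of replicates also reaching it, limit read from the data; inconclusive = meets just one of the two conditions; inactive = meets neither condition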;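 note: plate controls were neutral control median for no effect and positive control median for full effect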
# NIH3T3 tox: kills mouse NIH/3T3 fibroblasts | shares compounds with T cruzi growth-1 | NIH/3T3 viability, CellTiter-Glo ATP luminescence, 90 h | cytotoxicity (signal decrease), % at 8.35 µM | actives 14% (n = 5,600) | AID 651742;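 active = mean signal decrease across replicates above about 35% based on untreated-well scatter, with enough replicates individually passing, limit read from the data; inconclusive = no rule stated though some were filed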;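 note: 0% = median of neutral control wells and 100% = median of positive control wells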
# NIH3T3 tox 2: kills mouse NIH/3T3 fibroblasts. AID 651744. shares compounds with T cruzi growth-1. actives 56% (n = 5,600). NIH/3T3 viability, CellTiter-Glo ATP luminescence, 90 h. inhibition, % at 24.9 µM;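 active = mean loss of cell viability signal at or above a set limit, and enough replicates individually reaching it; inconclusive = meets only the mean limit or only the replicate share; inactive = meets neither condition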;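 note: 0% = median of neutral control wells and 100% = median of positive control wells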
# * marks the source's active call; other numbers are inactive results; u = inconclusive; x = no result shown. Rows were chosen to be rich in hits. Some 5.8% of all compounds tested hit in one or more screens of this group.
SMILES,T cruzi growth-1,IDH1 R132H inh,Pf Dd2 inh,KDM4C inh,T cruzi growth-2,T cruzi growth-3,NIH3T3 tox,NIH3T3 tox 2
O=C(COc1cccc2ccccc12)Nc1cc(C(=O)O)cc(C(=O)O)c1,x,-0.4,x,x,x,x,x,x
COc1ccc(-c2ccc3c(c2)[C@@H]2[C@@H](CCN2C(=O)c2ccc(F)cc2)[C@@H](CO)N3C)cc1,24.1,x,-11.1,1.8,x,x,x,x
C[C@@H]1CN([C@H](C)CO)C(=O)c2cc(NS(=O)(=O)c3ccc(Cl)cc3)ccc2O[C@@H](C)CCCCO[C@H]1CN(C)C(=O)Nc1ccc2c(c1)OCO2,x,1.6,-27.9,-0.2,x,x,x,x
CCCC#Cc1cnc2c(c1)C(=O)N([C@@H](C)CO)C[C@@H](C)[C@@H](CN(C)S(=O)(=O)c1cccc(OC)c1)O2,88.3,x,17.8,-1.1,x,x,x,x
OC[C@@H]1[C@H](c2ccc(-c3cccnc3)cc2)[C@@H]2CN(CC3CC3)CCCCN12,104.3*,x,-71.8,0.0,66.6,16.6,0.5,-9.2
O=C(NCC[C@H]1CC[C@H](NS(=O)(=O)c2cccc(F)c2)[C@@H](CO)O1)Nc1cc(F)ccc1F,6.1,0.3,6.8,1.7,x,x,x,x
C[C@@H]1CCCCO[C@H](CN(C)S(=O)(=O)c2ccccc2)[C@H](C)CN([C@@H](C)CO)C(=O)c2cc(NC(=O)Nc3ccc(F)cc3)ccc2O1,105.1*,x,-71.9,-2.9,108.6*,65.8,-24.7,24.5
CCC(=O)N1CC[C@@H]2[C@H]1c1cc(-c3ccc(F)cc3)ccc1N(C)[C@H]2CO,106.2*,x,-3.7,-0.5,100.3*,94.3,-25.5,-6.9
COCC#Cc1ccc([C@H]2[C@@H](CO)N3CCCCN(C(=O)Nc4cc(F)ccc4F)C[C@H]23)cc1,100.9*,x,-51.7,0.9,104.0*,62.5,-0.5,89.2*
COc1cccc(-c2ccc3c(c2)O[C@@H](CN(C)C(=O)C2CC2)[C@@H](C)CN([C@H](C)CO)S3(=O)=O)c1,104.7*,x,-44.7,-1.3,81.7,21.1,-6.6,63.2*
COc1ccccc1C#Cc1ccc2c(c1)O[C@@H](CN(C)Cc1cncnc1)[C@@H](C)CN([C@@H](C)CO)S2(=O)=O,66.8,-20.1,-63.8,-1.6,x,x,x,x
CC(C)CC#Cc1ccc2c(c1)O[C@@H](CN(C)C(=O)C1CCCCC1)[C@H](C)CN([C@H](C)CO)S2(=O)=O,114.0*,-8.5,-65.7,3.6,100.2*,111.5*,-2.1,103.9*
C[C@H]1CN([C@@H](C)CO)C(=O)c2cc(C#Cc3ccccc3F)cnc2O[C@@H]1CN(C)C(=O)c1ccc2c(c1)OCO2,124.8*,x,-82.3*,0.9,110.3*,42.2,33.0,36.7*
Cc1nnc(SCC(=O)NCC2CCCO2)s1 (stereo not given),x,0.4,x,x,x,x,x,x
COc1ccc(NC(=O)N2CCCCN3[C@H](CO)[C@@H](c4ccc(C#Cc5ccccn5)cc4)[C@@H]3C2)cc1,u,x,-19.5,-1.8,111.2*,92.2,-3.2,13.5
COc1ccc(NC(=O)N(C)C[C@@H]2Oc3c(NC(=O)c4cc(C)nn4C)cccc3C(=O)N([C@H](C)CO)C[C@@H]2C)cc1,5.2,-0.6,-7.7,0.7,x,x,x,x
CO[C@H](CN(C)S(=O)(=O)c1ccc(C)cc1)[C@H](C)CN([C@H](C)CO)S(=O)(=O)c1cccc(Cl)c1,102.0*,-0.7,-3.9,-2.6,102.8*,25.9,57.7*,83.6*
COc1cccc(NC(=O)N(C)C[C@H]2Oc3ncc(C#Cc4ccccc4)cc3C(=O)N([C@@H](C)CO)C[C@H]2C)c1,u,x,-37.1,x,104.5*,51.5,2.3,38.3*
C[C@@H]1CN([C@@H](C)CO)C(=O)c2ccccc2-c2ccccc2CO[C@@H]1CN(C)C(=O)Nc1ccccc1,38.5,x,9.7,-0.1,x,x,x,x
O=C(c1cccc(F)c1)N1CCCCN2[C@H](C1)[C@@H](c1ccc(C#CC3(O)CCCC3)cc1)[C@@H]2CO,7.1,x,5.6,-0.7,x,x,x,x
C[C@@H]1CN([C@H](C)CO)C(=O)c2cc(C#CC3(O)CCCC3)cnc2O[C@H]1CN(C)C(=O)C1CC1,-10.8,x,32.6,0.8,x,x,x,x
C[C@H](CO)N1C[C@H](C)[C@H](CN(C)S(=O)(=O)c2ccc(F)cc2)Oc2ncc(C#Cc3ccc(F)cc3)cc2C1=O,112.8*,0.7,-30.3,-2.0,108.4*,47.8,33.8,36.5*
CC(C)NC(=O)N1[C@H](CO)[C@H](c2ccc(C#CC3CC3)cc2)[C@@H]1C#N,76.1,x,1.5,-0.7,x,x,x,x
COc1ccc(NC(=O)Nc2ccc3c(c2)C(=O)N([C@H](C)CO)C[C@@H](C)[C@@H](CN(C)C(=O)Nc2ccc(OC)cc2)OCCCC[C@@H](C)O3)cc1,x,1.6,-56.1,-0.2,x,x,x,x
C[C@H]1CN([C@@H](C)CO)C(=O)c2cc(C#Cc3cccc(F)c3)cnc2O[C@H]1CN(C)C(=O)C1CCCCC1,99.1,-0.3,-72.5,0.8,x,x,x,x
SMILES,T cruzi growth-1,IDH1 R132H inh,Pf Dd2 inh,KDM4C inh,T cruzi growth-2,T cruzi growth-3,NIH3T3 tox,NIH3T3 tox 2
NC(=O)c1ccccc1NC(=O)COc1ccc2oc3c(c2c1)CCCC3,x,-0.2,x,x,x,x,x,x
CCCC#Cc1ccc([C@H]2[C@@H](CO)N3CCCCN(CC4CCOCC4)C[C@H]23)cc1,124.4*,x,-53.1,0.4,93.0,78.4,30.1,100.8*
COc1ccc(NC(=O)Nc2ccc3c(c2)C(=O)N([C@H](C)CO)C[C@@H](C)[C@H](CN(C)S(=O)(=O)c2ccc(OC)cc2)OCCCC[C@H](C)O3)cc1,-14.2,-0.5,8.6,-0.3,x,x,x,x
C[C@@H]1CCCCO[C@H](CN(C)S(=O)(=O)c2ccc(Cl)cc2)[C@H](C)CN([C@H](C)CO)C(=O)c2cc(NS(=O)(=O)c3cccs3)ccc2O1,112.3*,x,x,-2.2,105.6*,96.3*,4.0,-28.7
CC(C)NC(=O)N1[C@H](CO)[C@@H](c2ccc(C#CC3CC3)cc2)[C@@H]1C#N,u,x,-32.9,0.0,107.0*,76.9,-5.0,9.1
C[C@H]1CN([C@@H](C)CO)C(=O)c2cc(NC(=O)C3CC3)ccc2O[C@H]1CN(C)Cc1ccc(C(=O)Nc2ccccc2N)cc1,x,0.4,-53.0,-0.9,x,x,x,x

# Screens: PubChem BioAssay, Broad Institute
